This passage reports Activity results from ChEMBL document CHEMBL1121403, “Synthesis and mutagenicity of A-ring reduced analogues of 7,12-dimethylbenz[a]anthracene” (1980).

Test [1] concerns Salmonella typhimurium. As to the kind of experiment: Mutagenic activity by measuring net reverent colonies per 10 ug of compound with Salmonella Typhimurium (TA 100 strain) in presence of S9 fraction. It counts as functional, Salmonella enterica subsp. enterica serovar Typhimurium. In outline:
(§1)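 Standard Ames soft-agar plating with doses given in Me2SO. Five or more doses from 1 to ≥10 μg/plate were tested with and without S-9 mix from PCB-induced rat liver, at 20 μL S-9/plate from a common pool. Duplicate plates per dose, triplicate for spontaneous revertants. 2-Aminoanthracene served as activation control. Net revertants per 10 μg came from regression of the linear dose-response portion.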

The test system of test [2] is Salmonella typhimurium. As to the kind of experiment: Mutagenic activity by measuring net reverent colonies per 10 ug of compound with Salmonella Typhimurium (TA 100 strain) in absence of S9 fraction. It counts as functional, Salmonella enterica subsp. enterica serovar Typhimurium. An outline of the steps: as §1
Test [3] has as its system Salmonella typhimurium. As to the kind of experiment: Mutagenic activity by measuring net reverent colonies per 10 ug of compound with Salmonella Typhimurium (TA1537 strain) in presence of S9 fraction. The test is classed as functional, Salmonella enterica subsp. enterica serovar Typhimurium. In outline: (§2)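 Frame-shift strain TA1537 in Ames soft-agar plating with doses given in Me2SO, tested at up to 15 or 10 μg/plate with and without S-9 (PCB-induced rat liver, 20 μL/plate). Duplicate plates per dose, triplicate spontaneous. Scored mutagenic if reversion was dose-dependent and at least twice spontaneous. Values were normalized to net revertants per 10 μg.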

The subject of test [4] is Salmonella typhimurium. As to the kind of experiment: Mutagenic activity by measuring net reverent colonies per 10 ug of compound with Salmonella Typhimurium (TA 98 strain) in absence of S9 fraction. The test is classed as functional, Salmonella enterica subsp. enterica serovar Typhimurium. In outline:
as §1

Test [5] has as its system Salmonella typhimurium. As to the kind of experiment: Mutagenic activity by measuring net reverent colonies per 10 ug of compound with Salmonella Typhimurium (TA 98 strain) in presence of S9 fraction. The test is classed as functional, Salmonella enterica subsp. enterica serovar Typhimurium. In outline: as §1
Test [6] deals with Salmonella typhimurium. As to the kind of experiment: Mutagenic activity by measuring net reverent colonies per 10 ug of compound with Salmonella Typhimurium (TA1537 strain) in absence of S9 fraction. The test is classed as functional, Salmonella enterica subsp. enterica serovar Typhimurium. An outline of the steps:
as §2

Test [7] concerns Salmonella typhimurium. As to the kind of experiment: Mutagenic activity by measuring net reverent colonies per 10 ug of compound with Salmonella Typhimurium (TA 98 strain) in absence of S9 fraction; - indicates no mutagenic response. It counts as functional, organism-based. Particulars: Salmonella enterica subsp. enterica serovar Typhimurium. An outline of the steps: as §1
For test [8], the system named is Salmonella typhimurium. As to the kind of experiment: Mutagenic activity by measuring net reverent colonies per 10 ug of compound with Salmonella Typhimurium (TA1537 strain) in absence of S9 fraction; - indicates no mutagenic response. It counts as functional, organism-based. Particulars: Salmonella enterica subsp. enterica serovar Typhimurium. An outline of the steps: as §2

The test system of test [9] is Salmonella typhimurium. As to the kind of experiment: Mutagenic activity by measuring net reverent colonies per 10 ug of compound with Salmonella Typhimurium (TA 100 strain) in absence of S9 fraction; - indicates no mutagenic response. It counts as functional, organism-based. Particulars: Salmonella enterica subsp. enterica serovar Typhimurium. An outline of the steps:
as §1

Test [10] has as its system Salmonella typhimurium. As to the kind of experiment: Mutagenic activity by measuring net reverent colonies per 10 ug of compound with Salmonella Typhimurium (TA1537 strain) in presence of S9 fraction; - indicates no mutagenic response. The test is classed as functional, organism-based. To be noted: Salmonella enterica subsp. enterica serovar Typhimurium. An outline of the steps:
as §2

Each structure is given as a SMILES string.

As to `Cc1c2ccccc2c(C)c2c3c(ccc12)CCCC3`, the Activity in the test on Salmonella typhimurium [1] turned out to be 270; in the test on Salmonella typhimurium [2], 173; in the test on Salmonella typhimurium [3], 7; in the test with Salmonella typhimurium [4], 47; in the test on Salmonella typhimurium [5] it was 78; in the test on Salmonella typhimurium [6], 42.
Turning to `Cc1c2ccccc2c(C)c2c1ccc1ccccc12`, the Activity in the test with Salmonella typhimurium [1] was 489; in the test with Salmonella typhimurium [3], 15; with Salmonella typhimurium [7], “Not toxic”; in the test on Salmonella typhimurium [8], “Not toxic”; in the test with Salmonella typhimurium [5], 58; in the test on Salmonella typhimurium [9], “Not toxic”.
For the molecule `Cc1c2ccccc2c(C)c2c3c(ccc12)C=CCC3`, the Activity in the test on Salmonella typhimurium [1] was 69; in the test on Salmonella typhimurium [2], 58; with Salmonella typhimurium [10], “Not toxic”; in the test with Salmonella typhimurium [4] it was 146; with Salmonella typhimurium [8], “Not toxic”; with Salmonella typhimurium [5] it was 25.
